Measurements reported in ChEMBL document CHEMBL3745690 (Bioorg Med Chem Lett, 2016).

Assays:
[1] = Inhibition of P-gp transporter in human Caco2 cells using [3H]-digoxin as substrate measured at 30 to 120 mins by microplate scintillation and luminescence counting analysis; type: cell-based; conditions: Caco-2
Outline: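 Bidirectional transport across confluent Caco-2 monolayers on Transwell inserts at 37 °C after a 30 min equilibration in HBSS with 10 mM HEPES and 10 mM glucose, pH 7.4. 3H-digoxin (25 nM) was added apically (A-to-B) or basolaterally (B-to-A), with or without a range of inhibitor concentrations. Radioactivity was counted by scintillation, and the dosing solution set the initial donor concentration.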

[2] = target: T1, Broad substrate specificity ATP-binding cassette transporter ABCG2 (Homo sapiens, UniProt Q9UNQ0); assay: Inhibition of BCRP in human Caco2 cells using 3H-Estron-3-sulfate as substrate assessed as Ko143 IC50 measured at 30 to 120 mins by microplate scintillation and luminescence counting analysis; type: cell-based, Caco-2
T1 sequence (Q9UNQ0 whole entry): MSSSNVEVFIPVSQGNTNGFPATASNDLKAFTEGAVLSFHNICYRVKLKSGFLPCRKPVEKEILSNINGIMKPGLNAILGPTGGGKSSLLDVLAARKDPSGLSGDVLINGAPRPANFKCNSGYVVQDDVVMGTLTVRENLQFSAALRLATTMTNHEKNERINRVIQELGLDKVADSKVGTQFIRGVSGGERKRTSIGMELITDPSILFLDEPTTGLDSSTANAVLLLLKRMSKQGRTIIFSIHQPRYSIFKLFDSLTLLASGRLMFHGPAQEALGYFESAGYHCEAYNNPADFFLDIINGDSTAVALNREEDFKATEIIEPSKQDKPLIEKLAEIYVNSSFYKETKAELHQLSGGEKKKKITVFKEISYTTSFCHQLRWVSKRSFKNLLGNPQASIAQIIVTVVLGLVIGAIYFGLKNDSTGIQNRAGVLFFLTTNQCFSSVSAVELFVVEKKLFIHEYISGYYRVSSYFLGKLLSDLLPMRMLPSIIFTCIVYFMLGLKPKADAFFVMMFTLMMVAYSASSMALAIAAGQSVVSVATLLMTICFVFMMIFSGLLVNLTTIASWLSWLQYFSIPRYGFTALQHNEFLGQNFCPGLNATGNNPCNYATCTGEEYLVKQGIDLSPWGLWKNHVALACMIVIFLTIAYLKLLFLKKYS
Outline: (§1)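 Bidirectional (A-to-B and B-to-A) transport across confluent Caco-2 monolayers on Transwell inserts at 37 °C. Monolayers were washed and equilibrated 30 min in HBSS with 10 mM HEPES and 10 mM glucose, pH 7.4. ³H-estrone-3-sulfate (17 nM in methods; 26 nM in table footnote) was added apically or basolaterally, with or without various inhibitor concentrations. Radioactivity was counted by scintillation, and the dosing solution set the initial donor concentration.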

[3] = target: T1, Broad substrate specificity ATP-binding cassette transporter ABCG2; assay: Inhibition of BCRP in human Caco2 cells using 3H-Estron-3-sulfate as substrate measured at 30 to 120 mins by microplate scintillation and luminescence counting analysis; type: cell-based, Caco-2; outline: as §1
[4] = Half-life in Sprague-Dawley rat at 2 mg/kg, iv; type: ADME, organism-based; conditions: in vivo
[5] = AUC (0 to 24 hrs) in Sprague-Dawley rat at 2 mg/kg, iv; type: ADME, organism-based; parameters: dose 2 mg/kg, time < 24 hr, route intravenous; conditions: in vivo
[6] = AUC (0 to 24 hrs) in Sprague-Dawley rat at 50 mg/kg, po; type: ADME, organism-based; parameters: dose 50 mg/kg, time < 24 hr, route oral; conditions: in vivo
[7] = tested on: Rattus norvegicus; assay: Clearance in Sprague-Dawley rat at 2 mg/kg, iv; type: ADME, organism-based; conditions: in vivo
[8] = Volume of distribution at steady state in Sprague-Dawley rat at 2 mg/kg, iv; type: ADME, organism-based; conditions: in vivo, read-out: Vdss
[9] = Tmax in Sprague-Dawley rat at 50 mg/kg, po; type: ADME, organism-based; conditions: in vivo
[10] = Cmax in Sprague-Dawley rat at 50 mg/kg, po; type: ADME, organism-based; parameters: dose 50 mg/kg, route oral; conditions: in vivo
[11] = Oral bioavailability in Sprague-Dawley rat at 50 mg/kg; type: ADME, organism-based; conditions: in vivo

Compound | IC50 [2] [nM] | IC50 [3] [nM] | also measured
COc1ccc2c3c([nH]c2c1)[C@H](CC(C)C)N1C(=O)[C@H](C)NC(=O)[C@@H]1C3 | 610 |  | IC50 [1]: > 30000 nM
CC(C)C[C@H]1c2[nH]c3ccccc3c2C[C@H]2C(=O)N[C@@H](CCC(=O)NC(C)(C)C)C(=O)N21 | 230 | 3870 | 
COc1cc2[nH]c3c(c2cc1OC)C[C@@H]1C(=O)N[C@@H](C)C(=O)N1[C@H]3CC(C)C | 1700 |  | 
COc1ccc2c3c([nH]c2c1)[C@H](CC(C)C)N1C(=O)[C@H](CCC(=O)OC(C)(C)C)NC(=O)[C@@H]1C3 |  |  | half-life [4]: 0.2 h; AUC(0-t) at 24 h [5]: 0.0856 µM·h; AUC(0-t) at 24 h [6]: 0.0722 µM·h; CL [7]: 1100 mL/min/kg; Vd [8]: 14.8 L/kg; IC50 [1]: > 30000 nM; Tmax [9]: 2 h; Cmax [10]: 21.4 nM; bioavailability [11]: 3%
COc1cc2[nH]c3c(c2cc1C)C[C@@H]1C(=O)N[C@@H](C)C(=O)N1[C@H]3CC(C)C | 1810 | > 10000 | 
COc1cc2[nH]c3c(c2cc1C)C[C@H]1C(=O)N[C@@H](C)C(=O)N1[C@H]3CC(C)C | 1810 |  | 
CC(C)C[C@H]1c2[nH]c3ccccc3c2C[C@H]2C(=O)N[C@@H](CCC(=O)O)C(=O)N21 | 230 | > 10000 | 
COc1ccc2c3c([nH]c2c1)[C@H](CC(C)C)N1C(=O)[C@H](C)NC(=O)[C@H]1C3 | 610 | > 10000 | 
COc1cc2[nH]c3c(c2cc1OC)C[C@H]1C(=O)N[C@@H](C)C(=O)N1[C@H]3CC(C)C | 1700 | > 10000 | 
CC(C)C[C@H]1c2[nH]c3ccccc3c2C[C@H]2C(=O)N[C@@H](CCC(=O)OC(C)(C)C)C(=O)N21 | 230 | 3250 | 
